According to ChEMBL document CHEMBL4402598, “Design and Synthesis of Bitopic 2-Phenylcyclopropylmethylamine (PCPMA) Derivatives as Selective Dopamine D3 Receptor Ligands” (J Med Chem, 2020):
Blank lines part the entries; values can stand above or below the molecule they belong to.

Legend:
D(1A) dopamine receptor = D(1A) dopamine receptor (Homo sapiens, UniProt P21728); assay: Displacement of [3H]-SCH23390 from recombinant human D1 receptor transiently expressed in HEKT cell membranes measured after 90 mins by microbeta scintillation counting method
D(2) dopamine receptor = D(2) dopamine receptor (Homo sapiens, UniProt P14416); assay: Displacement of [3H]-N-methylspiperone from recombinant human D2 receptor stably expressed in fibroblast cell membranes measured after 90 mins by microbeta scintillation counting method
D(1B) dopamine receptor = D(1B) dopamine receptor (Homo sapiens, UniProt P21918); assay: Displacement of [3H]-SCH23390 from recombinant human D5 receptor transiently expressed in HEKT cell membranes measured after 90 mins by microbeta scintillation counting method
[1] = molecular target: T1, 5-hydroxytryptamine receptor 2C (Homo sapiens, UniProt P28335); assay: Displacement of [3H]-Mesulergine from recombinant human 5HT2C receptor expressed in HEKT cell membranes measured after 90 mins by microbeta scintillation counting method
T1 sequence (P28335 whole entry): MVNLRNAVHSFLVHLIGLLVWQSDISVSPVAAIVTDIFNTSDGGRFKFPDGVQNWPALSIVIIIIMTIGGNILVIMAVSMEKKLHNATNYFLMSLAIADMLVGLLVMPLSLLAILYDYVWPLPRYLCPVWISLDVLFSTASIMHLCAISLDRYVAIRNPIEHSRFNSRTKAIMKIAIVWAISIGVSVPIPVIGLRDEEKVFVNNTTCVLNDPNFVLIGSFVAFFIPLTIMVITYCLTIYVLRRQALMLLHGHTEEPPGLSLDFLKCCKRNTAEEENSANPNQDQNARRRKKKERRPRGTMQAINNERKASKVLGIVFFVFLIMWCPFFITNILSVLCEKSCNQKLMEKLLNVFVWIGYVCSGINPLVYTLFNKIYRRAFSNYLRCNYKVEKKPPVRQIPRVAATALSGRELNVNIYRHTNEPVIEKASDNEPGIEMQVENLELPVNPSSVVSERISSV

D(3) dopamine receptor = D(3) dopamine receptor (Homo sapiens, UniProt P35462); assay: Displacement of [3H]-N-methylspiperone from recombinant human D3 receptor (unknown origin) measured after 90 mins by microbeta scintillation counting method
D(4) dopamine receptor = molecular target: T2, D(4) dopamine receptor (Homo sapiens, UniProt P21917); assay: Displacement of [3H]-N-methylspiperone from recombinant human D4 receptor stably expressed in HEK cell membranes measured after 90 mins by microbeta scintillation counting method
T2 sequence (P21917 whole entry): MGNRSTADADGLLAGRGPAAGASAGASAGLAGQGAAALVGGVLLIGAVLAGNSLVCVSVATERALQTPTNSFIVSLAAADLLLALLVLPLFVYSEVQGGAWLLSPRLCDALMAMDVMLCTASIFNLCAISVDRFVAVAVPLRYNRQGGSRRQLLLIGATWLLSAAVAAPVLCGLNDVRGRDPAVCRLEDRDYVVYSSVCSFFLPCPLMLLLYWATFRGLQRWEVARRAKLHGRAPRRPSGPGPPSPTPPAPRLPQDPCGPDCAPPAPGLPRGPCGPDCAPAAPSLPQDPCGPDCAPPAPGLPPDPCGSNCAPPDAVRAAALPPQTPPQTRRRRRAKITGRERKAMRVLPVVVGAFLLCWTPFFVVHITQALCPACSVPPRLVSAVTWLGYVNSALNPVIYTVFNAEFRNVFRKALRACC

[2] = Half life in ICR mouse at 10 mg/kg, po by LC-MS/MS analysis; assay type: ADME, organism-based; conditions: in vivo
Method in brief: (§1)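 Male ICR mice (6-8 weeks, ~25 g) dosed with compound dissolved in saline, 5 mg/kg iv or 10 mg/kg po, nine animals per group. Samples stored at -80 °C; drug quantified by LC-MS/MS.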

[3] = Drug level in ICR mouse plasma at 10 mg/kg, po measured after 2 hrs by LC-MS/MS analysis; assay type: ADME, organism-based
Method in brief: (§2)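 Male ICR mice (6-8 weeks, ~25 g) received compound in saline, 5 mg/kg iv or 10 mg/kg po. Brains collected at 0.5 and 2.0 h, saline-washed, weighed, homogenized in cold 50% methanol (1 g:3 mL). Plasma prepared from orbital blood. Samples held at -80 °C; LC-MS/MS quantitation. Brain/plasma ratio calculated from the two concentrations.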

[4] = Ratio of drug level in ICR mouse brain to plasma at 5 mg/kg, iv measured after 0.5 hrs by LC-MS/MS analysis; assay type: ADME, organism-based; conditions: read-out: BPR; method in brief: as §2
[5] = Drug level in ICR mouse brain at 5 mg/kg, iv measured after 0.5 hrs by LC-MS/MS analysis; assay type: ADME, organism-based; method in brief: as §2
[6] = Drug level in ICR mouse plasma at 5 mg/kg, iv measured after 2 hrs by LC-MS/MS analysis; assay type: ADME, organism-based; method in brief: as §2
[7] = AUC (0 to t) in ICR mouse at 10 mg/kg, po by LC-MS/MS analysis; assay type: ADME, organism-based; conditions: in vivo; method in brief: as §1
[8] = Ratio of drug level in ICR mouse brain to plasma at 10 mg/kg, po measured after 2 hrs by LC-MS/MS analysis; assay type: ADME, organism-based; conditions: read-out: BPR; method in brief: as §2
[9] = Half life in ICR mouse at 5 mg/kg, iv by LC-MS/MS analysis; assay type: ADME, organism-based; conditions: in vivo; method in brief: as §1
[10] = molecular target: 5-hydroxytryptamine receptor 2A (Homo sapiens, UniProt P28223); assay: Agonist activity at 5HT2A receptor (unknown origin) expressed in HEK293 cells co-expressing Gq assessed as induction of calcium mobilization measured at 1 sec interval for 60 secs by Fluo-4 calcium dye based FLIPR assay; assay type: cell-based; conditions: hek293, 1 min
[11] = Cmax in ICR mouse at 10 mg/kg, po by LC-MS/MS analysis; assay type: ADME, organism-based; design: dose 10 mg/kg, route oral; conditions: in vivo; method in brief: as §1
[12] = Clearance in ICR mouse at 5 mg/kg, iv by LC-MS/MS analysis; assay type: ADME, organism-based; conditions: in vivo; method in brief: as §1
[13] = molecular target: 5-hydroxytryptamine receptor 2B (Homo sapiens, UniProt P41595); assay: Agonist activity at 5HT2B receptor (unknown origin) expressed in HEK293 cells co-expressing Gq assessed as induction of calcium mobilization measured at 1 sec interval for 60 secs by Fluo-4 calcium dye based FLIPR assay; assay type: cell-based; conditions: hek293, 1 min
[14] = Ratio of drug level in ICR mouse brain to plasma at 10 mg/kg, po measured after 0.5 hrs by LC-MS/MS analysis; assay type: ADME, organism-based; conditions: read-out: BPR; method in brief: as §2
[15] = Tmax in ICR mouse at 10 mg/kg, po by LC-MS/MS analysis; assay type: ADME, organism-based; conditions: in vivo; method in brief: as §1
[16] = Drug level in ICR mouse brain at 10 mg/kg, po measured after 2 hrs by LC-MS/MS analysis; assay type: ADME, organism-based; method in brief: as §2
[17] = Drug level in ICR mouse brain at 5 mg/kg, iv measured after 2 hrs by LC-MS/MS analysis; assay type: ADME, organism-based; method in brief: as §2
[18] = Drug level in ICR mouse brain at 10 mg/kg, po measured after 0.5 hrs by LC-MS/MS analysis; assay type: ADME, organism-based; method in brief: as §2
[19] = Drug level in ICR mouse plasma at 5 mg/kg, iv measured after 0.5 hrs by LC-MS/MS analysis; assay type: ADME, organism-based; method in brief: as §2
[20] = MRT in ICR mouse at 5 mg/kg, iv by LC-MS/MS analysis; assay type: ADME, organism-based; conditions: in vivo; method in brief: as §1
[21] = Drug level in ICR mouse plasma at 10 mg/kg, po measured after 0.5 hrs by LC-MS/MS analysis; assay type: ADME, organism-based; method in brief: as §2
[22] = Oral bioavailability in ICR mouse at 10 mg/kg by LC-MS/MS analysis; assay type: ADME, organism-based; conditions: in vivo; method in brief: as §1
[23] = Volume of distribution at steady state in ICR mouse at 5 mg/kg, iv by LC-MS/MS analysis; assay type: ADME, organism-based; conditions: in vivo, read-out: Vdss; method in brief: as §1
[24] = MRT in ICR mouse at 10 mg/kg, po by LC-MS/MS analysis; assay type: ADME, organism-based; conditions: in vivo; method in brief: as §1
[25] = AUC (0 to t) in ICR mouse at 5 mg/kg, iv by LC-MS/MS analysis; assay type: ADME, organism-based; conditions: in vivo; method in brief: as §1
[26] = Ratio of drug level in ICR mouse brain to plasma at 5 mg/kg, iv measured after 2 hrs by LC-MS/MS analysis; assay type: ADME, organism-based; conditions: read-out: BPR; method in brief: as §2
[27] = molecular target: T1, 5-hydroxytryptamine receptor 2C; assay: Antagonist activity at human 5HT2C receptor stably expressed in HEK293 cells co-expressing Gq assessed as inhibition of 5-HT-induced calcium mobilization preincubated for 15 mins followed by 5-HT addition and measured at 1 sec interval for 60 secs by Fluo-4 calcium dye based FLIPR assay; assay type: functional, cell-based
Method in brief: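 5-HT2C stably transfected HEK293 cells, loaded with Fluo-4 Direct (HBSS, 20 mM HEPES pH 7.4, 2.5 mM probenecid; 50 min 37 °C, 10 min room temperature). Test compound added, then 5-HT (final 1 nM) 15 min later.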

Chain of D(2) dopamine receptor (P14416 whole entry): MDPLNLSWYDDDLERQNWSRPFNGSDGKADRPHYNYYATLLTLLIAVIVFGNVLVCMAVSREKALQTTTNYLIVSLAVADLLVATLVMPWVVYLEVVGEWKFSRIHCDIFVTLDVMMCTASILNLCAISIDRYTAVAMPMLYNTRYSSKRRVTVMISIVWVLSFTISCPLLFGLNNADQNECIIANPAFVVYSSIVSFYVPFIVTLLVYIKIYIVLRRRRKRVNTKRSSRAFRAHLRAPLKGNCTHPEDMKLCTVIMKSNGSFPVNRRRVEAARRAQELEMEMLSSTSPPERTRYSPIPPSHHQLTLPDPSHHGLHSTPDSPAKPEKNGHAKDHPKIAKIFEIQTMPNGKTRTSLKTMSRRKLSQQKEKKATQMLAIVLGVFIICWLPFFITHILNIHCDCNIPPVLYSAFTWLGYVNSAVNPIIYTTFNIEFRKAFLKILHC
Chain of D(3) dopamine receptor (P35462 whole entry): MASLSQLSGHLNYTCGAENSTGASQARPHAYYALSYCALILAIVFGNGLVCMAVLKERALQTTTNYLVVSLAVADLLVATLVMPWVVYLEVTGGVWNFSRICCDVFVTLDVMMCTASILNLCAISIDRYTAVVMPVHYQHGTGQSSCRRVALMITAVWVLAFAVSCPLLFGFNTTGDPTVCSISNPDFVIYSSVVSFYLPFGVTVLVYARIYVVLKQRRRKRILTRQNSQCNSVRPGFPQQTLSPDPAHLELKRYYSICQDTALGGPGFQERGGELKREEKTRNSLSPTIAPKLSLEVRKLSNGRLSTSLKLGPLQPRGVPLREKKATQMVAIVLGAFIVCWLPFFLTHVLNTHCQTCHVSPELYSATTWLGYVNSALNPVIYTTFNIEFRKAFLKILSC
Chain of D(1B) dopamine receptor (P21918 whole entry): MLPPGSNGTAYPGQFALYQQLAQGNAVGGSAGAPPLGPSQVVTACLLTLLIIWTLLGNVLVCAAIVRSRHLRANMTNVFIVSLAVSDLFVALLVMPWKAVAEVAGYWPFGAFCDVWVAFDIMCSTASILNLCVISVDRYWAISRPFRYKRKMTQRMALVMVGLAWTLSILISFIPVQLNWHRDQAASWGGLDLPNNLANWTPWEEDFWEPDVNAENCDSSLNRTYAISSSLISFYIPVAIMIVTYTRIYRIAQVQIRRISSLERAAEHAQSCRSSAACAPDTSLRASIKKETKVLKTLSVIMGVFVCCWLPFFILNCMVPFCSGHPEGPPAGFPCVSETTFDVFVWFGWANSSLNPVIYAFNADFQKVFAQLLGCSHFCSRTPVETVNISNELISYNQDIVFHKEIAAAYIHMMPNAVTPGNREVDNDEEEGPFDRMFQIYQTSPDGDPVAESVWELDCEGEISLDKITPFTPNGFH
Chain of D(1A) dopamine receptor (P21728 whole entry): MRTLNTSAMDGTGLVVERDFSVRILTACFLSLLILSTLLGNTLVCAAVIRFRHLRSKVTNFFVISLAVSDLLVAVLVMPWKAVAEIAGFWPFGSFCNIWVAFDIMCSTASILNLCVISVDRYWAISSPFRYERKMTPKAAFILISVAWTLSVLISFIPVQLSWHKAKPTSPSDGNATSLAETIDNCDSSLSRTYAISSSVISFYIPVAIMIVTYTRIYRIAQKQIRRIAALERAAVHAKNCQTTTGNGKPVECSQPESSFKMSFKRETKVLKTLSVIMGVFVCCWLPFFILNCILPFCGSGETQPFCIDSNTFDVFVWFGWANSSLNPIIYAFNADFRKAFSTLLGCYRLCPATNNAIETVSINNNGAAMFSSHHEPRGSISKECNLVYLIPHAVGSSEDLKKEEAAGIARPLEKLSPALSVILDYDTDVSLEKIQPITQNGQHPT
Chain of 5-hydroxytryptamine receptor 2A (P28223 whole entry): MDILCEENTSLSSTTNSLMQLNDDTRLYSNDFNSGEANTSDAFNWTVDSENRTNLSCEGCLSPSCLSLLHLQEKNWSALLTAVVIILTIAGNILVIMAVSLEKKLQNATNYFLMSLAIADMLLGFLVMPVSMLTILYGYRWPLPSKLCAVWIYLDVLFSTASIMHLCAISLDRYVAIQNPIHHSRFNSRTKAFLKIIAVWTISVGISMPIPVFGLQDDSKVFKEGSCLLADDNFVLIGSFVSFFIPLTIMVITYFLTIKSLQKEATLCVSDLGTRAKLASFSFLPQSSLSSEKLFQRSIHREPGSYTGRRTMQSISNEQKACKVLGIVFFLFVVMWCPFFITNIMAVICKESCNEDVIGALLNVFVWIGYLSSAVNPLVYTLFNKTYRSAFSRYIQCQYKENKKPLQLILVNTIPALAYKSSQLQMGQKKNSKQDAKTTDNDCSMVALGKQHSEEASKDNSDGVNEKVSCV
Chain of 5-hydroxytryptamine receptor 2B (P41595 whole entry): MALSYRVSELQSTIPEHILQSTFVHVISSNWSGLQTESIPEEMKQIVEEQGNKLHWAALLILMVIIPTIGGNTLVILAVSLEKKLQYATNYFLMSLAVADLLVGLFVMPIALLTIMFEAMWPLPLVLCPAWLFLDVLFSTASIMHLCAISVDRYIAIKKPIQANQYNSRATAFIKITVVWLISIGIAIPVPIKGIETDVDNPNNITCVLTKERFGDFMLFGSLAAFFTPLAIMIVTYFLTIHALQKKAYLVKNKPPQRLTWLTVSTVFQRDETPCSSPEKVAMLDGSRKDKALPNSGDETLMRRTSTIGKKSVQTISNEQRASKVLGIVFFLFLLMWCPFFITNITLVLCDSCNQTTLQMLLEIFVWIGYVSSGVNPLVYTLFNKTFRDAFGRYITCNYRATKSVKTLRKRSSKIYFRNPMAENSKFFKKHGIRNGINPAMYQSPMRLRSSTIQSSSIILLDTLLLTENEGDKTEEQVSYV

- Ki (D(1A) dopamine receptor): 1920 nM
- Ki (D(2) dopamine receptor): 233 nM
- Ki (D(1B) dopamine receptor): > 5000 nM
- Ki [1]: 535 nM
- Ki (D(3) dopamine receptor): 36.7 nM
- Ki (D(4) dopamine receptor): 130 nM
SMILES: CCCN(CCCSc1nnc(-c2ccccc2)n1C)CC1CC1c1cc(Cl)ccc1OC (centres undefined)

- Ki (D(1A) dopamine receptor): 2910 nM
- Ki (D(2) dopamine receptor): > 5000 nM
- Ki (D(1B) dopamine receptor): > 5000 nM
- Ki [1]: 1340 nM
- Ki (D(3) dopamine receptor): 45.4 nM
- Ki (D(4) dopamine receptor): 2220 nM
SMILES: CCCN(CCCCNC(=O)c1ccc(-c2ccccn2)cc1)CC1CC1c1cccc(F)c1 (centres undefined)

- Ki (D(1A) dopamine receptor): 1380 nM
- Ki (D(2) dopamine receptor): 537 nM
- half-life [2]: 4.11 h
- concentration at 2 h [3]: 67.7 ng/mL
- Kp at 0.5 h [4]: 3.88
- concentration at 0.5 h [5]: 833 ng/mL
- concentration at 2 h [6]: 94.8 ng/mL
- AUC(0-t) [7]: 428 ng·h/mL
- Kp at 2 h [8]: 2.36
- half-life [9]: 3.12 h
- Ki (D(1B) dopamine receptor): > 5000 nM
- Activity [10]: Active
- Cmax [11]: 63.9 ng/mL
- clearance [12]: 117 mL/min/kg
- Activity [13]: Not Active
- Kp at 0.5 h [14]: 1.45
- Tmax [15]: 1 h
- concentration at 2 h [16]: 160 ng/mL
- concentration at 2 h [17]: 543 ng/mL
- Ki [1]: 513 nM
- concentration at 0.5 h [18]: 51.3 ng/mL
- concentration at 0.5 h [19]: 215 ng/mL
- MRT [20]: 3.4 h
- concentration at 0.5 h [21]: 35.5 ng/mL
- bioavailability [22]: 34.1%
- Vd [23]: 23.8 L/kg
- MRT [24]: 6 h
- AUC(0-t) [25]: 629 ng·h/mL
- Ki (D(4) dopamine receptor): 1050 nM
- Kp at 2 h [26]: 5.72
- IC50 [27]: > 30000 nM
SMILES: CCCN(CCCCNC(=O)c1cc2ccccc2[nH]1)C[C@@H]1C[C@H]1c1cccc(Cl)c1Cl.Cl

- Ki (D(1A) dopamine receptor): 1710 nM
- Ki (D(2) dopamine receptor): > 5000 nM
- Ki (D(1B) dopamine receptor): 5800 nM
- Ki [1]: 1260 nM
- Ki (D(3) dopamine receptor): 43 nM
- Ki (D(4) dopamine receptor): 215 nM
SMILES: CCCN(CCCCNC(=O)c1ccc2ccccc2c1)CC1CC1c1ccc(C(F)(F)F)cc1 (centres undefined)
